# Measurements from different studies.
# Compare with care: the assays were run in different laboratories.
# CDK2 with cyclin A2: Cyclin-dependent kinase 2, with cyclin A2 (CDK2, Homo sapiens, UniProt P24941)
# ST14: Suppressor of tumorigenicity 14 protein (ST14, Homo sapiens, UniProt Q9Y5Y6)
SMILES,target,test,conditions,endpoint,result
CNC(=O)c1cc(Oc2ccc(NC(=O)Nc3ccc(Cl)c(C(F)(F)F)c3)cc2)ccn1,CDK2 with cyclin A2,"enzyme activity, inhibitor",1 µM,inhibition,81.4%
Cc1cc([C@@H](C)Nc2ccccc2C(=O)O)c2nc(N3CCC(F)(F)CC3)c(C#N)c(=O)n2c1,"Angiopoietin-1 receptor (TEK, Homo sapiens, UniProt Q02763)","binding, competition with immobilised ligand",1 µM,remaining binding,60%
CC(=O)Nc1c(N)nc(SCC(=O)NN)[nH]c1=O,CDK2 with cyclin A2,"enzyme activity, inhibitor",10 nM,inhibition,22.9%
CC(C)(C)[C@H](NC(=O)[C@H](Cc1cscn1)NC(=O)CCc1ccccc1)C(=O)N[C@@H](CCCNC(=N)N)C(=O)c1nc2ccccc2s1,ST14,"enzyme activity, inhibitor",0.1 µM,remaining activity,89%
CNc1ncc2c(/C=C/C(=O)N3CCC(OC)CC3)nn(Cc3cccc(C(F)(F)F)c3)c2n1,"Tyrosine-protein kinase ZAP-70 (ZAP70, Homo sapiens, UniProt P43403)","enzyme activity, inhibitor, radiometric",1 µM,remaining activity,95%
N=C(N)NCCC[C@H](NC(=O)[C@H](CCC1CCCCC1)NC(=O)[C@H](Cc1cscn1)NC(=O)CCc1ccccc1)C(=O)c1nc2ccccc2s1,ST14,"enzyme activity, inhibitor",0.1 µM,remaining activity,5%
COc1cc(-c2cncc3c2CN(C)Cc2cc(N4CCNCC4)ccc2-3)cc(OC)c1OC,"Protein kinase C eta type (PRKCH, Homo sapiens, UniProt P24723)","enzyme activity, inhibitor",1 µM,remaining activity,115%
CC(C)(NC(=O)[C@H](Cc1cscn1)NC(=O)CCc1ccccc1)C(=O)N[C@@H](CCCNC(=N)N)C(=O)c1nc2ccccc2s1,ST14,"enzyme activity, inhibitor",0.1 µM,remaining activity,4%
CC(=O)Nc1c(N)nc(SCC(=O)N/N=C/c2ccc([N+](=O)[O-])cc2)[nH]c1=O,CDK2 with cyclin A2,"enzyme activity, inhibitor",0.1 µM,inhibition,37.6%
C=CC(=O)N1CCC(COCC(=O)N2CCN(c3nc(-c4cnc(N)nc4C(F)F)nc(N4CCOC[C@@H]4C)n3)CC2)CC1,"ALK tyrosine kinase receptor (ALK, Homo sapiens, UniProt Q9UM73, C1156Y)","binding, competition with immobilised ligand",1 µM,remaining binding,79%
